Reference: ChEMBL document CHEMBL1141421, “Chemical transformation and biological activities of ambrein, a major product of ambergris from Physeter macrocephalus (sperm whale)” (J Nat Prod, 2007)
Converted amounts (≈) assume the structure as drawn.

Legend:
[1] = Cytotoxicity against human hepa59T/VGH cells by MTT assay; assay type: cell-based, Hepa 59T/VGH; conditions: read-out: ED50 (the source's name)
Summary of the method: (§1)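 MTT read-out on human tumour cells: Hepa59T/VGH liver carcinoma, WiDr colon adenocarcinoma, A-549 lung carcinoma and MCF-7 breast adenocarcinoma. ED50 taken as the sample concentration giving 50% lower absorbance than untreated cells.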

[2] = Cytotoxicity against human WiDr cells by MTT assay; assay type: cell-based; conditions: read-out: ED50 (the source's name); summary of the method: as §1
[3] = Cytotoxicity against human A549 cells by MTT assay; assay type: cell-based; conditions: read-out: ED50 (the source's name); summary of the method: as §1
[4] = Cytotoxicity against human MCF7 cells by MTT assay; assay type: cell-based; conditions: read-out: ED50 (the source's name); summary of the method: as §1
[5] = Antiinflammatory activity assessed as inhibition of fMLP-induced elastase release in human neutrophils at 10 ug/mL relative to control; assay type: functional, cell-based, Neutrophil
Summary of the method: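 Neutrophils (6 × 10⁵/mL) supplemented with MeO-Suc-Ala-Ala-Pro-Val-p-nitroanilide (100 µM) elastase substrate, equilibrated 2 min at 37 °C, then exposed to test sample for 5 min. Stimulation with FMLP (100 nM)/cytochalasin B (0.5 µg/mL); elastase release followed continuously as absorbance change at 405 nm. DMSO-treated cells served as the 100% reference.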

For `C=C1CCCC(C)(C)[C@@H]1CC/C(C)=C/CC[C@@H]1[C@@]2(C)CCCC(C)(C)[C@@H]2CC[C@@]1(C)O` [AMBREIN], the CC50 [1] was > 10 µg/mL, the CC50 [2] was > 10 µg/mL and the CC50 [3] was > 10 µg/mL. The CC50 [4] was > 10 µg/mL and the IC50 ([5]; Homo sapiens, Neutrophil) was 4.6 µg/mL (≈ 10.7 µM).

With `C=C1CCCC(C)(C)[C@@H]1C[C@@H]1O[C@]2(C)CC[C@H]3C(C)(C)CCC[C@]3(C)[C@H]2CC/C=C\1C` the CC50 [1] was > 10 µg/mL, the CC50 [2] was > 10 µg/mL and the CC50 [3] was > 10 µg/mL. For the same compound, the CC50 [4] was > 10 µg/mL and the “Elastase release (% of DMSO control)” value [5] was 82%.

In the case of `C=C1CCCC(C)(C)[C@@H]1CCC(C)=O`, the CC50 [1] is reported as > 10 µg/mL, the CC50 [2] is reported as > 10 µg/mL and the CC50 [3] is reported as > 10 µg/mL. The CC50 [4] was > 10 µg/mL.

In the case of `C=C1CCCC(C)(C)[C@@H]1CC/C(=C\CC[C@@H]1[C@@]2(C)CCCC(C)(C)[C@@H]2CC[C@@]1(C)O)CO`, the CC50 [1] is reported as > 10 µg/mL, the CC50 [2] is reported as > 10 µg/mL and the CC50 [3] is reported as > 10 µg/mL. The CC50 [4] was > 10 µg/mL and the “Elastase release (% of DMSO control)” value [5] was 74.4%.

Compound `C=C1CCCC(C)(C)[C@@H]1CC(=O)/C(C)=C/CC[C@@H]1[C@@]2(C)CCCC(C)(C)[C@@H]2CC[C@@]1(C)O` has a CC50 [1] of 6.8 µg/mL (≈ 15.4 µM), a CC50 [2] of 10 µg/mL (≈ 22.6 µM) and a CC50 [3] of 5.3 µg/mL (≈ 12 µM). For the same compound, the CC50 [4] was 8.5 µg/mL (≈ 19.2 µM) and the “Elastase release (% of DMSO control)” value [5] was 95.1%.

With `C=C1CCCC(C)(C)[C@@H]1C/C=C(\C)[C@H]1CC[C@@H]2[C@@]3(C)CCCC(C)(C)[C@@H]3CC[C@@]2(C)O1` the CC50 [1] was > 10 µg/mL, the CC50 [2] was > 10 µg/mL and the CC50 [3] was > 10 µg/mL. The CC50 [4] was > 10 µg/mL and the “Elastase release (% of DMSO control)” value [5] was 92.2%.

With `C=C1CCCC(C)(C)[C@@H]1CC[C@](C)(O)[C@@H]1CCC2[C@@](C)(CC[C@H]3C(C)(C)CCC[C@]23C)O1` (some centres undefined) the CC50 [1] was > 10 µg/mL, the CC50 [2] was > 10 µg/mL and the CC50 [3] was > 10 µg/mL. The CC50 [4] was > 10 µg/mL and the “Elastase release (% of DMSO control)” value [5] was 81.3%.

With `C=C1CCCC(C)(C)[C@@H]1C[C@H](OC(=O)c1ccccc1)/C(C)=C/CC[C@@H]1[C@@]2(C)CCCC(C)(C)[C@@H]2CC[C@@]1(C)O` the CC50 [1] was > 10 µg/mL, the CC50 [2] was > 10 µg/mL and the CC50 [3] was > 10 µg/mL. For the same compound, the CC50 [4] was > 10 µg/mL and the “Elastase release (% of DMSO control)” value [5] was 115.5%.

With `O=c1c(-c2ccc(O)cc2)coc2cc(O)cc(O)c12` [GENISTEIN] the “Elastase release (% of DMSO control)” value [5] was 51.6%.

With `C=C1CCCC(C)(C)[C@@H]1C[C@@H](OC(=O)c1ccccc1)/C(C)=C/CC[C@@H]1[C@@]2(C)CCCC(C)(C)[C@@H]2CC[C@@]1(C)O` the CC50 [1] was > 10 µg/mL, the CC50 [2] was > 10 µg/mL and the CC50 [3] was > 10 µg/mL. For the same compound, the CC50 [4] was > 10 µg/mL and the “Elastase release (% of DMSO control)” value [5] was 85.6%.

Compound `COc1cccc2c1C(=O)c1c(O)c3c(c(O)c1C2=O)C[C@@](O)(C(=O)CO)C[C@@H]3O[C@H]1C[C@H](N)[C@H](O)[C@H](C)O1` [DOXORUBICIN] has a CC50 [1] of 0.11 µg/mL (≈ 0.202 µM), a CC50 [2] of 0.12 µg/mL (≈ 0.221 µM) and a CC50 [3] of 0.21 µg/mL (≈ 0.386 µM). It also gave a CC50 [4] of 0.12 µg/mL (≈ 0.221 µM).

In the case of `C=C1CCCC(C)(C)[C@@H]1C[C@@H](O)/C(C)=C/CC[C@@H]1[C@@]2(C)CCCC(C)(C)[C@@H]2CC[C@@]1(C)O`, the CC50 [1] is reported as > 10 µg/mL, the CC50 [2] is reported as > 10 µg/mL and the CC50 [3] is reported as > 10 µg/mL. The CC50 [4] was > 10 µg/mL and the “Elastase release (% of DMSO control)” value [5] was 79.3%.

With `C=C1CCCC(C)(C)[C@@H]1CC/C(=C/CC[C@@H]1[C@@]2(C)CCCC(C)(C)[C@@H]2CC[C@@]1(C)O)COC(=O)c1ccccc1` the CC50 [1] was > 10 µg/mL, the CC50 [2] was > 10 µg/mL and the CC50 [3] was > 10 µg/mL. The CC50 [4] was > 10 µg/mL and the “Elastase release (% of DMSO control)” value [5] was 75.6%.

Work on `C=C1CCCC(C)(C)[C@@H]1C[C@H](O)/C(C)=C/CC[C@@H]1[C@@]2(C)CCCC(C)(C)[C@@H]2CC[C@@]1(C)O` yielded a CC50 [1] of 5.7 µg/mL (≈ 12.8 µM), a CC50 [2] of 7.8 µg/mL (≈ 17.5 µM) and a CC50 [3] of 6.4 µg/mL (≈ 14.4 µM). The CC50 [4] was 4 µg/mL (≈ 8.99 µM) and the “Elastase release (% of DMSO control)” value [5] was 132.7%.
